Assay results taken from ChEMBL document CHEMBL1221204, “Spliceostatin A targets SF3b and inhibits both splicing and nuclear retention of pre-mRNA” (Nat Chem Biol, 2007).
Active and inactive are the calls of the source.

Legend:
COS-7 [1] = test: Induction of subcellular localization in p27 in african green monkey COS7 cells at 10 ng/ml after 6 hrs by immunofluorescence assay; format: functional, cell-based; conditions: Chlorocebus aethiops
COS-7 [2] = test: Induction of subcellular localization in truncated p27 in african green monkey COS7 cells at 10 ng/ml after 6 hrs by immunofluorescence assay; format: functional, cell-based; conditions: Chlorocebus aethiops
MCF7 [3] = test: Induction of truncated p27 expression in human MCF7 cells at 1 to 100 ng/ml after 14 hrs by immunoblotting; format: functional, cell-based
Outline: (§1)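 Human cell lines (HeLa, HEK 293T, MCF7, A549) cultured in DMEM with 10% heat-inactivated FBS. Cells treated with graded FR901464 concentrations for 14 h. Extracts immunoblotted for p27 and the truncated p27* form, with chemiluminescent detection.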

HeLa [4] = test: Induction of p21 expression in human HeLa cells at 100 ng/ml after 16 hrs by Western blotting; format: functional, cell-based
Outline: (§2)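 HeLa cells grown in DMEM with 10% FBS and treated with FR901464 at 100 ng ml-1 for 16 h. Lysates prepared by sonication in ice-cold IP buffer with protease inhibitors. Proteins separated by SDS-PAGE and immunoblotted with anti-p16, anti-p21 and anti-p27 antibodies; chemiluminescence detection.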

[5] = target: Cyclin-dependent kinase 2 (Homo sapiens) (UniProt P24941); test: Induction of CDK2 in HEK293T cells transfected with FLAG-tagged p27 at 200 nM by autoradiography; format: cell-based; conditions: HEK-293T
Outline: (§3)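 HEK 293T cells were transfected with pcDNA3.1, FLAG-p27 or FLAG-p27*, or were treated with MeOH, FR901464 (20, 200 nM) or SSA (190 nM). CDK2 was immunoprecipitated and its kinase activity read by autoradiography with histone H1 and (gamma-32P)ATP. Associated proteins were detected by western blotting.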

HEK-293T [6] = test: Induction of truncated p27 expression in HEK293T cells at 1 to 100 ng/ml after 14 hrs by immunoblotting; format: functional, cell-based; conditions: Homo sapiens; outline: as §1
HeLa [7] = test: Induction of p27 expression in human HeLa cells at 100 ng/ml after 16 hrs by Western blotting; format: functional, cell-based; outline: as §2
[8] = target: Cyclin-dependent kinase 2 (Homo sapiens) (UniProt P24941); test: Induction of CDK2 in HEK293T cells transfected with FLAG-tagged truncated p27 at 20 nM by Western blot analysis; format: cell-based; conditions: HEK-293T; outline: as §3
HeLa [9] = test: Induction of truncated p27 expression in human HeLa cells at 100 ng/ml after 14 hrs in presence of […] proteasome inhibitor MG132; format: functional, cell-based
[10] = target: Cyclin-dependent kinase 2 (Homo sapiens) (UniProt P24941); test: Induction of CDK2 in HEK293T cells transfected with FLAG-tagged truncated p27 at 200 nM by autoradiography; format: cell-based; conditions: HEK-293T; outline: as §3
HeLa [11] = test: Induction of CDK2 expression in human HeLa cells at 100 ng/ml after 14 hrs by Western blotting; format: functional, cell-based
HEK-293T [12] = test: Induction of FLAG-tagged p27 expression in HEK293T cells at 100 ng/ml after 14 hrs by Western blotting; format: functional, cell-based; conditions: Homo sapiens
HeLa [13] = test: Induction of CDK6 expression in human HeLa cells at 100 ng/ml after 14 hrs by Western blotting; format: functional, cell-based
A549 [14] = test: Induction of truncated p27 expression in human A549 cells at 1 to 100 ng/ml after 14 hrs by immunoblotting; format: functional, cell-based; outline: as §1
HeLa [15] = test: Induction of CDK4 expression in human HeLa cells at 100 ng/ml after 14 hrs by Western blotting; format: functional, cell-based
MCF7 [16] = test: Induction of p27 expression in human MCF7 cells at 1 to 100 ng/ml after 14 hrs by immunoblotting; format: functional, cell-based; outline: as §1
HeLa [17] = test: Induction of p27 expression in human HeLa cells at 1 to 100 ng/ml after 14 hrs by immunoblotting; format: functional, cell-based; outline: as §1
HeLa [18] = test: Induction of p27 expression in human HeLa cells at 100 ng/ml after 14 hrs in presence of […] proteasome inhibitor MG132; format: functional, cell-based
HeLa [19] = test: Induction of cyclin A expression in human HeLa cells at 100 ng/ml after 14 hrs by Western blotting; format: functional, cell-based
A549 [20] = test: Induction of p27 expression in human A549 cells at 1 to 100 ng/ml after 14 hrs by immunoblotting; format: functional, cell-based; outline: as §1
HeLa [21] = test: Induction of p16 expression in human HeLa cells at 100 ng/ml after 16 hrs by Western blotting; format: functional, cell-based; outline: as §2
HEK-293T [22] = test: Induction of p27 expression in HEK293T cells at 1 to 100 ng/ml after 14 hrs by immunoblotting; format: functional, cell-based; conditions: Homo sapiens; outline: as §1
[23] = Half life of the compound in culture medium by HPLC analysis; format: physicochemical
[24] = target: Cyclin-dependent kinase 2 (Homo sapiens) (UniProt P24941); test: Induction of CDK2 in HEK293T cells transfected with FLAG-tagged p27 at 20 nM by Western blot analysis; format: cell-based; conditions: HEK-293T; outline: as §3
HeLa [25] = test: Induction of truncated p27 expression in human HeLa cells up to 500 nM after 14 hrs by Western blotting; format: functional, cell-based
Outline: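 HeLa cells were exposed for 14 h to 1, 3, 10, 30, 100 and 300 ng ml-1. Cell extracts were immunoblotted for p27 and its C-terminally truncated form p27*, with chemiluminescent read-out.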

[26] = target: Splicing factor 3B subunit 3 (Homo sapiens) (UniProt Q15393); test: Binding affinity to SAP130 in human HeLa cells at 2 uM by LC-MS/MS analysis
Chain of Splicing factor 3B subunit 3 (Homo sapiens) (Q15393 whole entry, looked up): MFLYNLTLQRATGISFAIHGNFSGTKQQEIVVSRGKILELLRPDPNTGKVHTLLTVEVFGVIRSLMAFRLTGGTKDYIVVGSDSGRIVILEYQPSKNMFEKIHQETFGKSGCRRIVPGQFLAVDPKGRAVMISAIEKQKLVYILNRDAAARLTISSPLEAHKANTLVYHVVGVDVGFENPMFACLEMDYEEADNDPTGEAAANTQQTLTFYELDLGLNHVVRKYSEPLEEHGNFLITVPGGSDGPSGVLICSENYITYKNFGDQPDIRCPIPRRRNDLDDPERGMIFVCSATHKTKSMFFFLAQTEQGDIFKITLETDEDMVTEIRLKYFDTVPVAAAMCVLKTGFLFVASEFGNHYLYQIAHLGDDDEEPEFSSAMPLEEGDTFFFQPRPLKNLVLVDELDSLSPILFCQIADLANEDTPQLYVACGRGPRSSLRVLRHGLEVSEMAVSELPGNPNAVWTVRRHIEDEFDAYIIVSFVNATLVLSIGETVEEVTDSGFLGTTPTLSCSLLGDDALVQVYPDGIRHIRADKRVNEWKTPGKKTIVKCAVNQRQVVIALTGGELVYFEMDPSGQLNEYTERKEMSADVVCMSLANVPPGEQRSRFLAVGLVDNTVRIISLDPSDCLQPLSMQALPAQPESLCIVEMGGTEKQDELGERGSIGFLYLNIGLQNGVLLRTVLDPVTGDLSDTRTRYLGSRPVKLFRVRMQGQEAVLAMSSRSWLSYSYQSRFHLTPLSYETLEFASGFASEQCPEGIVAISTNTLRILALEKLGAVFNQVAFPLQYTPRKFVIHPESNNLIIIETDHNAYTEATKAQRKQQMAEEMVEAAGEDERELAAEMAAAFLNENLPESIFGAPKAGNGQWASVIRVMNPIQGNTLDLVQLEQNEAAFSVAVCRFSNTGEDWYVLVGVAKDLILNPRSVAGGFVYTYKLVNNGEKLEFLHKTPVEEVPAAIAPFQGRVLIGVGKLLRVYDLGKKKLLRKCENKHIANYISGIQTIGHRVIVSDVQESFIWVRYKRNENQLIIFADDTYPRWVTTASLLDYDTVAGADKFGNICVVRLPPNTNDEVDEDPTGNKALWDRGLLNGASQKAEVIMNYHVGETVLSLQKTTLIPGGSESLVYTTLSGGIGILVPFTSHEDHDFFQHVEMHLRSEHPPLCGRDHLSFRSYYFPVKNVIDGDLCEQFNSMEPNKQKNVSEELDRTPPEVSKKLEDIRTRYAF

[27] = target: T1, Splicing factor 3B subunit 2 (Homo sapiens) (UniProt Q13435); test: Binding affinity to SAP145 in human HeLa cells at 2 uM by LC-MS/MS analysis; format: cell-based
T1 sequence (whole entry): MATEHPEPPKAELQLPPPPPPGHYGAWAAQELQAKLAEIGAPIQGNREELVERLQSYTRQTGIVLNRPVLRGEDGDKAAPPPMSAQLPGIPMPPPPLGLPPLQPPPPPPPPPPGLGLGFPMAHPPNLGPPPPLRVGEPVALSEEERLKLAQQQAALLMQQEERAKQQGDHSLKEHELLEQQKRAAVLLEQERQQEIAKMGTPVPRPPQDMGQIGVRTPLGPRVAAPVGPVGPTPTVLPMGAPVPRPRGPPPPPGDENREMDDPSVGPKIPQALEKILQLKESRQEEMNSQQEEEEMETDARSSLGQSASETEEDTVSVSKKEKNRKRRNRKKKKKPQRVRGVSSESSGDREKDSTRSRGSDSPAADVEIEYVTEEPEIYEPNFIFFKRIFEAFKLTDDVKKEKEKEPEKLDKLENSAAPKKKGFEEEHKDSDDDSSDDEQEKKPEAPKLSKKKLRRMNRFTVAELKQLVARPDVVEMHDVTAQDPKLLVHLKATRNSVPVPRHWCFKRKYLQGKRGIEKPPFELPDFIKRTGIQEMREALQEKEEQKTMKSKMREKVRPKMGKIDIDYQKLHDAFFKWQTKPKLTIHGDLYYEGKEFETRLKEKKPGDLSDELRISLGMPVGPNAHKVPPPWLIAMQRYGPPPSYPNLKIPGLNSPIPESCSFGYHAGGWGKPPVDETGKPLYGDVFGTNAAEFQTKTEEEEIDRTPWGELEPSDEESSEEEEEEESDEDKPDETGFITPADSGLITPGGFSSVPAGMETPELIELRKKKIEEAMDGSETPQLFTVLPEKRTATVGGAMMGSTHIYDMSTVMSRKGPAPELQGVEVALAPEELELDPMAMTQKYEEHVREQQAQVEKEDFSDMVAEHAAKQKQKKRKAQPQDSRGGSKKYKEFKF

HeLa [28] = test: Induction of truncated p27 expression in human HeLa cells at 1 to 1000 nM by Western blot analysis; format: functional, cell-based
[29] = tested on: SF3b complex (Homo sapiens); test: Binding affinity to SF3b SAP155/SAP145/SAP130 complex in human HeLa cells at 2 uM by Western blotting
[30] = target: Splicing factor 3B subunit 1 (Homo sapiens) (UniProt O75533); test: Binding affinity to SAP155 in human HeLa cells at 2 uM by LC-MS/MS analysis
Chain of Splicing factor 3B subunit 1 (Homo sapiens) (O75533 whole entry, looked up): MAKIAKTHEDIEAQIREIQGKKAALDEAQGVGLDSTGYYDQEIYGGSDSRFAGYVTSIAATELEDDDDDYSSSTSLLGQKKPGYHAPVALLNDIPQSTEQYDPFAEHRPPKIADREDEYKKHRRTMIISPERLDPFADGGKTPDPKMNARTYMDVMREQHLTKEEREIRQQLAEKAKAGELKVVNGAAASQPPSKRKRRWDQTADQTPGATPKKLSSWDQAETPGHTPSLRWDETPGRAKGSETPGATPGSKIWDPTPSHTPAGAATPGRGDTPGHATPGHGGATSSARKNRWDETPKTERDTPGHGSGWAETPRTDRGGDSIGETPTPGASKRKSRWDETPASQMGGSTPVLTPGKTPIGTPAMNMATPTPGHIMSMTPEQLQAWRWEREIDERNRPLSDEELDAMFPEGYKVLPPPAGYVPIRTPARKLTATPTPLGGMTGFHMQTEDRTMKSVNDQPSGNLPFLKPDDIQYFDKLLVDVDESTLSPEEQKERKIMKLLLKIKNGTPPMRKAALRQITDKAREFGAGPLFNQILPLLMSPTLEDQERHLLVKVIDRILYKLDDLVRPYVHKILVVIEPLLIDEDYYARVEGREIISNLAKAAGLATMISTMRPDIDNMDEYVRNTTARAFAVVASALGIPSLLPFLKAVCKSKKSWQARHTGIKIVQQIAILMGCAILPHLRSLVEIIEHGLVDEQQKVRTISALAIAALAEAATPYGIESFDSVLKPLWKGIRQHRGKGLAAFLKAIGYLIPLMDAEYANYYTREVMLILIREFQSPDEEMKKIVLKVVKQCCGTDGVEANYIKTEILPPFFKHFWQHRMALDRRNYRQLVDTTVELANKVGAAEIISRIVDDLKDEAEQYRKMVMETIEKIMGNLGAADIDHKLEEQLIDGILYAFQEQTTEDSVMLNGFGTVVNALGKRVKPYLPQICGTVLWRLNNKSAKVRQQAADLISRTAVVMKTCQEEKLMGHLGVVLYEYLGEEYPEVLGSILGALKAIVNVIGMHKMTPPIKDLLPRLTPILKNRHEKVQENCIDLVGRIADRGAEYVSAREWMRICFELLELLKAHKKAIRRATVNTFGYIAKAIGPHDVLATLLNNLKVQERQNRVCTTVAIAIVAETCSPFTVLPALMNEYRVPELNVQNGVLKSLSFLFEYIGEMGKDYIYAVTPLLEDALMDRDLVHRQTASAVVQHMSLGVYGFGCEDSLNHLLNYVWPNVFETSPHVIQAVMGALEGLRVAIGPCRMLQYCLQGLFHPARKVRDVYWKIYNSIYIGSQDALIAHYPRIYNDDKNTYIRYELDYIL

CCC(=C/[C@H](C)C/C=C/C(C)=C/[C@@H](C)C(=O)[C@@H](C)[C@H](O)[C@@H](C)C/C(C)=C/C(=O)O)/C=C/[C@@H]1OC(=O)C=C[C@@H]1C
active: Activity (COS-7 [1]) | Activity (COS-7 [2])

CC(=O)O[C@@H](C)/C=C\C(=O)N[C@@H]1C[C@H](C)[C@H](C/C=C(C)/C=C/[C@H]2O[C@](C)(O)CC3(CO3)[C@@H]2O)O[C@@H]1C (single isomer, unassigned)
active: Activity (MCF7 [3]) | Activity (HeLa [4]) | Activity [5] | Activity (HEK-293T [6]) | Activity (HeLa [7]) | Activity (HeLa [9]) | Activity (HeLa [11]) | Activity (HEK-293T [12]) | Activity (HeLa [13]) | Activity (A549 [14]) | Activity (HeLa [15]) | Activity (MCF7 [16]) | Activity (HeLa [17]) | Activity (HeLa [18]) | Activity (HeLa [19]) | Activity (A549 [20]) | Activity (HeLa [21]) | Activity (HEK-293T [22])
45 min: half-life [23]
inactive: Activity [8] | Activity [10] | Activity [24]

CO[C@]1(C)C[C@@]2(CO2)[C@H](OC(C)=O)[C@@H](/C=C/C(C)=C/C[C@@H]2O[C@H](C)[C@H](NC(=O)/C=C\[C@H](C)OC(C)=O)C[C@@H]2C)O1
inactive: Activity (HeLa [25])

CC(=O)O[C@@H](C)/C=C\C(=O)N[C@@H]1C[C@H](C)[C@H](C/C=C(C)/C=C/[C@H]2O[C@](C)(OCCNC(=O)CCCCCNC(=O)CCCCCNC(=O)CCCC[C@@H]3SC[C@@H]4NC(=O)N[C@@H]43)C[C@@]3(CO3)[C@@H]2O)O[C@@H]1C
active: Activity [26] | Activity [27] | Activity (HeLa [28]) | Activity [29] | Activity [30]
